Compound activity: PubChem BioAssay, several laboratories
PPC-1+TRAIL kill – kills PPC-1 cancer cells in the presence of TRAIL. PPC-1 cells + TRAIL, ATPLite viability luminescence. cell killing (% activity), % at 4 µM or 5 µM. 220,000 tested, 0.41% active. AID 1443;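 active = cell killing above 50% in the first pass at 4 µM, then a duplicate retest at 5 µM averaging 50% or more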;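 note: plate controls were cells with TRAIL plus DMSO for no effect and medium-only wells lacking cells for full effect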
STAT3 blocker – inhibitors of IL-6 induced STAT3 signaling | U3A cells, IL-6 STAT3-luciferase reporter, luminescence; host cell line lacks STAT1 | inhibition, % at 5.5 µM | 190,000 tested, 0.89% active;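 active = inhibition above the mean inhibition across all screened compounds plus 3 SD, cut at about 44% in these data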;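 note: 0% = DMSO only wells and 100% = 100 µM nifuroxazide control wells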
C8 TRAIL sens – sensitizes caspase-8 expressing cells to TRAIL. NB7+C8 cells + TRAIL, ATPlite viability luminescence. inhibition (viability loss, TRAIL sensitization), % at 10 µM. 360,000 tested, 1% active;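 active = compounds causing at least 50% loss of cell viability in the single-dose screen, relative to plate controls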
STAT3 act-1 – increases IL-6 driven STAT3 reporter signal; U3A cells, IL-6 STAT3-luciferase reporter, luminescence; 100% = signal with IL-6 EC80 alone; activation (% of control), % at 5.6 µM; 190,000 tested, 0.91% active; AID 871;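 active = activation above the screen-wide mean of compound activation plus 3 SD, cut at about 130% in these data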;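 note: 0% = background luminescence of wells with medium and substrate only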
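Test system: STAT3-luciferase reporter U3A cells; Detection: reporter luminescence signal; Times: 1 h compound pre-exposure, 6 h IL-6 stimulation, 37 °C; Benchmarks: IL-6-only high control; Also added: IL-6 stimulus at 33 ng/mL final.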
STAT1 blocker – reduces IFN-gamma driven STAT1 reporter signal; NIH 3T3 STAT1-luciferase reporter, luminescence; inhibition, % at 5.5 µM; 200,000 tested, 0.35% active; AID 920;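 active = inhibition above a set limit, the mean inhibition across all tested compounds plus 3 SD, cut at about 34% in these data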;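 note: 0% = IFN-gamma with DMSO and 100% = IFN-gamma with 300 µM nifuroxazide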
STAT3 act-2 – STAT3 activation, confirmation assay | AID 1267 | 1,200 tested, 64% active | potentiation (% of control), % at 5.7 µM | shares compounds with STAT3 act-1 | U3A STAT3-luciferase reporter, IL-6 potentiation, luminescence; U3A cells lack STAT1; 100 means same as IL-6 alone;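 active = percent activation of the STAT3 luciferase reporter above a set limit taken from the earlier primary screen, cut at about 130% in these data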;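 note: 0% = background signal of medium plus substrate and 100% = median of IL-6 with DMSO wells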
NFkB act STAT3ct – counter-screen for STAT3 activators: NF-kappaB activation | activation (% of control), % at 5.7 µM | AID 1309 | 1,200 tested, 11% active | shares compounds with STAT3 act-1 | human cells, NF-kappaB reporter activation; in the data active = activation above about 120%;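 note: reporter induced by TNF-alpha stimulation; 100% = median of stimulated DMSO wells and 0% = no signal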
STAT1 act – counter-screen for STAT3 activators: STAT1 activation. activation (% of control), % at 5.7 µM. 1,200 tested, 13% active. AID 1318. NIH 3T3 STAT1-luciferase reporter, IFN-gamma, luminescence. shares compounds with STAT3 act-1;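 active = activation above the solvent-only control well mean plus 3 SD, set per screening run, cut at about 120% in these data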;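 note: 100% = IFN-gamma with DMSO median signal so 100% means no change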
* marks the source's active call; other numbers are inactive results; nt = no result shown. This is a sample that favours compounds with a hit; in the whole collection about 1.8% have one here.

SMILES	PPC-1+TRAIL kill	STAT3 blocker	C8 TRAIL sens	STAT3 act-1	STAT1 blocker	STAT3 act-2	NFkB act STAT3ct	STAT1 act
CCOC(=O)C(C(=O)Nc1nc2ccccc2s1)C1CCCCC1 (stereo not given)	12.4	-49.2	31.7	142.6*	-3.5	123.8	109.0	99.9
CC(=O)N1CC2(CC(c3ccc(Cl)cc3Cl)=NO2)CN1c1cccc(Cl)c1 (stereo not given)	nt	nt	6.9	nt	nt	nt	nt	nt
Cc1cc(=O)[nH]c2nnc(SCC(=O)N3CC(C)OC(C)C3)n12 (stereo not given)	nt	nt	-17.0	nt	nt	nt	nt	nt
CC(=O)Nc1ccc(NC(=O)CCCSc2nc3ccccc3s2)cc1	21.1	-46.0	-5.7	140.2*	-1.3	128.8	104.0	98.3
CC1CCCC(C)N1C(=O)Cn1cc(/C=C2/C(=O)Nc3ccccc32)c2ccccc21 (stereo not given)	21.3	-70.4	-1.2	158.2*	-4.1	151.2*	99.4	103.5
O=C(N1CCOCC1)N1CCN(c2nc(-c3ccccc3)cs2)CC1	7.0	7.9	-16.0	99.5	-9.3	nt	nt	nt
CCCc1nnc(NC(=O)c2nc(S(=O)(=O)Cc3ccc(C)cc3)ncc2Cl)s1	nt	nt	24.7	nt	nt	nt	nt	nt
CC(C)C[C@@H](CNCC(=O)[C@H](CC(C)C)NC(=O)c1[nH]cnc1C(=O)N[C@@H](C)CN)NC(=O)c1nc[nH]c1C(=O)N[C@@H](CC(=O)O)C(=O)O	nt	nt	20.0	nt	nt	nt	nt	nt
COc1ccc(C)cc1NC(=O)Nc1ccc(Br)cn1	-11.2	-51.3	6.4	143.7*	1.8	116.2	96.8	97.5
Cc1nn(CCC(=O)NNC(=S)Nc2ccc([N+](=O)[O-])cc2)c(C)c1[N+](=O)[O-]	23.9	-46.8	1.5	140.3*	4.2	135.6*	104.2	102.5
O=C(OCc1nc2ccccc2s1)C1CCN(C2=NS(=O)(=O)c3ccccc32)CC1	17.9	-44.2	-6.5	146.7*	-13.7	142.4*	121.3*	134.3*
COc1cc(/C=N/N=C(\N)c2nonc2N)cc(OC)c1O	7.8	nt	-1.7	nt	nt	nt	nt	nt
Cc1cc(C)nc(N/N=C/c2ccccc2)n1	nt	5.1	13.0	101.2	-9.2	nt	nt	nt
Cc1ccc(C(=O)c2ccc(C)cc2)cc1	19.4	8.2	-6.0	98.7	-16.3	nt	nt	nt
COc1ccc(S(=O)(=O)N2CCC(CN3C(=O)c4cccc5cccc(c45)C3=O)CC2)cc1	-7.9	-66.1	-2.9	151.8*	-4.4	134.7*	107.5	122.5*
Cc1nn(-c2ccccc2)c2c1C(c1cccs1)C(C#N)=C(N)O2 (stereo not given)	3.2	-49.1	-7.4	148.5*	14.8	129.1	102.2	94.6
Cc1cc(C)c2nc(NNC(=O)c3ccc(S(=O)(=O)N4CC(C)CC(C)C4)cc3)sc2c1 (stereo not given)	5.9	-7.9	32.1	106.7	-5.8	nt	nt	nt
Cc1nc2c(n1C1CCCCC1)C(=O)c1ccccc1C2=O	9.1	-69.7	5.4	169.8*	-1.7	136.5*	98.4	99.3
N#CC1=C(N)Oc2n[nH]c(-c3cccs3)c2C1c1cccs1 (stereo not given)	-18.9	-89.4	-6.0	176.4*	24.3	114.2	116.4	71.7
O=C(/C=C/c1ccc(O)c(O)c1)NC(=O)c1ccccc1O	nt	nt	42.0	nt	nt	nt	nt	nt
O=[N+]([O-])c1ccc(S(=O)(=O)Nc2ccc(-c3ccc(N4CCOCC4)nn3)cc2)cc1	nt	nt	10.7	nt	nt	nt	nt	nt
COc1ccc(C)cc1S(=O)(=O)N(C)CC(=O)NC1CCCCCC1	-6.7	-37.9	-4.8	136.2*	-7.2	99.5	109.1	97.4
COC(=O)/C(C#N)=C/c1c[nH]c2ccccc12	nt	-35.0	-1.4	146.5*	-22.2	193.4*	128.8*	160.4*
C[C@H]1CN([C@@H](C)CO)C(=O)CCCn2nncc2CO[C@H]1CN(C)C(=O)C1CC1	nt	nt	1.0	nt	nt	nt	nt	nt
CC(C)C1N=C(c2ccc3c(c2)OCO3)CC(c2ccccc2O)N1 (stereo not given)	2.5	-36.9	-4.5	137.7*	11.5	126.4	108.3	90.0
SMILES	PPC-1+TRAIL kill	STAT3 blocker	C8 TRAIL sens	STAT3 act-1	STAT1 blocker	STAT3 act-2	NFkB act STAT3ct	STAT1 act
c1ccc2c3c([nH]c2c1)C1(CCCCC1)NCC3	-7.3	-12.2	-7.5	110.9	0.6	nt	nt	nt
Cc1nnc(SCC(=O)NC2CCCC2)n1C(C)C	nt	nt	9.1	nt	nt	nt	nt	nt
CC1=NN(c2nc(-c3ccc(C)cc3)cs2)C(=O)C1N=Nc1ccc2ccccc2c1 (stereo not given)	9.6	-54.5	33.6	150.1*	1.4	141.8*	102.4	97.4
O=C/C(=C\Nc1ccc(Cl)cn1)c1nc2ccccc2o1	-8.9	-40.3	-2.8	136.7*	12.4	111.6	105.7	97.4
O=C(NCc1ccc(Cl)cc1)C1CCC(=O)N(C2CCCCCC2)C1 (stereo not given)	nt	nt	3.9	nt	nt	nt	nt	nt
S=C(Nc1ccc(Cl)cc1)Nc1cccc2cnccc12	15.8	-48.6	10.2	146.6*	8.6	143.7*	97.4	100.4
CC(C)(C)C1CCN2CCCC(c3ccc([N+](=O)[O-])cc3)(C1)C21OCCO1 (stereo not given)	nt	nt	-0.3	nt	nt	nt	nt	nt
CCCCn1c(N)c(N(CCOC)C(=O)CCS(=O)(=O)c2ccc(C)cc2)c(=O)[nH]c1=O	nt	nt	-7.7	nt	nt	nt	nt	nt
Cn1c(=O)c(C(=O)Nc2ccccn2)c(O)c2ccccc21	35.6	-44.1	62.4*	139.3*	-23.4	178.4*	115.3	181.4*
Cc1cc(/C=N/n2cnnc2)c(O)c([N+](=O)[O-])c1	18.1	-42.6	8.6	138.5*	-0.3	149.3*	98.5	95.2
CCOC(=O)Cc1cc(-c2ccccc2)nc2ccc3ccccc3c12	16.7	-39.2	5.3	136.0*	-5.5	124.3	114.4	105.1
COc1ccc(-c2csc(N3C(=O)CNC3=S)n2)cc1	39.6	2.6	22.2	100.0	-88.6	nt	nt	nt
COc1cc(C(=O)N/N=C/C2CC=CCC2)cc(OC)c1OC (stereo not given)	16.3	-59.5	-9.7	144.1*	-11.3	98.6	103.5	96.7
O=C(CN1C(=O)c2ccccc2S1(=O)=O)c1ccc(F)cc1	-7.1	nt	31.2	nt	nt	nt	nt	nt
O=C(Nc1ccccc1N1CCN(C(=O)c2ccc(Cl)cc2)CC1)c1cc2ccccc2o1	16.2	-47.9	5.1	146.6*	2.4	123.3	98.2	105.2
COc1ccc(Cl)cc1NC(=O)CN(C)C(=O)c1cc(C)oc1C	nt	nt	-3.1	nt	nt	nt	nt	nt
CC(=O)c1cc(C(=O)N2CCc3c([nH]c4ccccc34)C2C2CCCCC2)[nH]n1 (stereo not given)	7.1	-56.0	1.4	156.7*	0.2	154.8*	104.3	95.8
CN(CC(=O)Nc1nc2ccccc2s1)S(=O)(=O)c1ccc(Cl)cc1	3.2	-60.4	11.8	156.2*	-6.5	130.0	99.5	100.6
CC(=O)Nc1ccc(C=C(C#N)c2ccc(C)cc2)cc1	nt	nt	-13.3	nt	nt	nt	nt	nt
CCCCn1c(N)c(N(CCOC)C(=O)CSc2n[nH]c(-c3ccc(C)cc3)n2)c(=O)[nH]c1=O	nt	nt	0.6	nt	nt	nt	nt	nt
COc1ccc(S(=O)(=O)Nc2c(C(=O)O)[nH]c3ccccc23)cc1OC	17.5	-41.8	-8.2	140.7*	-0.9	164.9*	109.5	100.1
